The list is not random: actives were taken first. Their share in the collection is about 1.8%.
NPY Y2 blocker – blocks the human neuropeptide Y Y2 receptor; P49146; NPY-Y2 expressing cells, antagonist mode; inhibition, % at 2.7 µM; hit rate 0.99% among 140,000; AID 793; in the data active = inhibition above about 17%
Target sequence (P49146 whole entry, looked up): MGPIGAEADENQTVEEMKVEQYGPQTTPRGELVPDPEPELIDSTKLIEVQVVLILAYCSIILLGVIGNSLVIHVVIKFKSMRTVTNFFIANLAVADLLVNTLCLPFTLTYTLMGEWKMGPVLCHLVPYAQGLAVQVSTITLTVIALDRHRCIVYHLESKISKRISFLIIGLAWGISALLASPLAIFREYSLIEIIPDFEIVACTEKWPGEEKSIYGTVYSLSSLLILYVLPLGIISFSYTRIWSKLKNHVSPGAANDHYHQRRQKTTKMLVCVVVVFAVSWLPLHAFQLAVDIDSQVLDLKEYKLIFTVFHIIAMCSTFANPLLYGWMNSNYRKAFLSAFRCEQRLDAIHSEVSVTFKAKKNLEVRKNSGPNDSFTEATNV
NPY1 pot ag – human NPY-Y1 potentiation or agonism, primary screen. AID 1304. NPY-Y1 expressing cells, potentiator/agonist activation. hit rate 0.37% among 220,000. P25929. activation, % at 3.6 µM; in the data active = activation above about 33%, passing the limit was not always enough;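 also: cells stimulated with NPY at EC10 then isoproterenol at EC100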
Target sequence (P25929 whole entry, looked up): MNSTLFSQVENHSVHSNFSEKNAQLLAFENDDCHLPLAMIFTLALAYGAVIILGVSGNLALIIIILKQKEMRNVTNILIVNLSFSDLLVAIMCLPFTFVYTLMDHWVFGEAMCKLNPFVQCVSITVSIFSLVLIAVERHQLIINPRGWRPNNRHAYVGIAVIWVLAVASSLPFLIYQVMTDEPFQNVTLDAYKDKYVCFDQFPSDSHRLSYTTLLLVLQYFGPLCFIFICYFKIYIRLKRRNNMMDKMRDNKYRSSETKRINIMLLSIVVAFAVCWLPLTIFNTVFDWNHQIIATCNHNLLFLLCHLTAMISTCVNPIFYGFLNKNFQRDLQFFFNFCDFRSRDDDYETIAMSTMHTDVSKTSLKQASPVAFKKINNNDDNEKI
NPY-Y1 antag – antagonists of human neuropeptide Y receptor Y1; P25929; HEK293-CNG Y1 cells, membrane potential fluorescence; NPY at EC95, then isoproterenol; inhibition, % at 3.6 µM; hit rate 1% among 200,000; AID 1040;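 active = inhibition above the campaign mean inhibition of all tested compounds plus 3 SD, cut at about 20% in these data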
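Test system – HEK293 Y1/CNG channel cell line · Also added – NPY agonist 25 nM, then isoproterenol 1 µM plus Ro 20-1724 25 µM · Compound dosing – one concentration, 3.6 µM, in 0.4% DMSO · Schedule – compound incubation 1 h at room temperature, readout 45 min post-stimulation · Technique – fluorescence, membrane potential probe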
NPY-Y2 PAM-ag – potentiators or agonists of human neuropeptide Y receptor Y2. activation, % at 3.6 µM. hit rate 0.45% among 220,000. cells expressing NPY-Y2, potentiator/agonist read-out; in the data active = activation above about 27%;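 also: cells stimulated with NPY near EC25 plus isoproterenol at EC100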
NPY-Y1 antag ct – counter-screen for NPY-Y2 antagonists: human NPY-Y1 antagonism; cell-based NPY-Y1 antagonism counterscreen; shares compounds with NPY Y2 blocker; inhibition, % at 3.6 µM; hit rate 19% among 710; AID 1256; in the data active = inhibition above about 20%;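 also: cells challenged with NPY then isoproterenol with cAMP sensed through a CNG channel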
NPY-Y2 ant conf – human NPY-Y2 antagonism, confirmation | AID 1257 | inhibition, % at 2.8 µM | hit rate 32% among 710 | shares compounds with NPY Y2 blocker | HEK293 NPY-Y2 CNG channel, membrane potential fluorescence;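 active = mean inhibition of triplicate wells above the hit cutoff set in the primary screen, cut at about 17% in these data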
Large screens that a line does not name were inactive (follow-up assays come after a bar, where shown).

O=C(COc1ccc(Cl)cc1Cl)N/N=C/c1ccc(OC2OC(CO)C(O)C(O)C2O)cc1 (stereo not given)	none (no result: NPY Y2 blocker, NPY-Y1 antag)
Cc1cc([N+](=O)[O-])cc(C)c1OCC(=O)N/N=C/c1ccc(OC(=O)c2ccccc2)cc1	NPY Y2 blocker 20 | NPY-Y1 antag ct inactive | NPY-Y2 ant conf inactive
NNc1cc([N+](=O)[O-])cc2c1C(=O)N(Cc1ccccc1)S2=O (stereo not given)	none (no result: NPY Y2 blocker)
Cc1nc2ccccc2c(=O)n1NC(=O)/C=C/c1ccc(Br)cc1	NPY Y2 blocker 18.2 | NPY-Y1 antag ct inactive | NPY-Y2 ant conf inactive
COCCNc1ccc([N+](=O)[O-])cc1C(=O)Nc1cccc(C)n1	none (no result: NPY Y2 blocker)
CCOC(=O)c1c(NC(=O)CSc2nc3cc(Cl)ccc3s2)sc(C(C)=O)c1C	none
CCCn1ncc(/C=N/O)c1C	none (no result: NPY Y2 blocker, NPY-Y1 antag)
COC(=O)C(C)N(C(=O)c1ccc(C(=O)c2ccccc2)cc1)c1c(C)cccc1C (stereo not given)	NPY Y2 blocker 19 | NPY-Y1 antag ct inactive | NPY-Y2 ant conf inactive
O=C(O)CC1(CC(=O)Nc2ccc(Oc3cccc(C(F)(F)F)c3)nc2)CCCC1	none (no result: NPY Y2 blocker, NPY-Y1 antag)
c1ccc(-c2nc(CSc3nnc(-c4cccs4)o3)cs2)cc1	NPY Y2 blocker 20 | NPY-Y1 antag ct inactive | NPY-Y2 ant conf 20
Cc1ccc(SCc2[nH]nc3c2C(c2cccnc2)C(C#N)=C(N)O3)cc1 (stereo not given)	NPY Y2 blocker 18 | NPY-Y1 antag ct 93 | NPY-Y2 ant conf 81
Cc1ccc(-c2cc(C(=O)Nc3ccc4c(c3)OCCO4)c3ccccc3n2)cc1	NPY Y2 blocker 26.9 | NPY-Y1 antag ct inactive | NPY-Y2 ant conf 39.2
COc1ccc(NC(=O)c2n[nH]c(=O)c3ccccc23)cc1S(=O)(=O)N1CCCCC1	NPY Y2 blocker 27 | NPY-Y1 antag ct inactive | NPY-Y2 ant conf 19
CCOc1ccc(NC(=S)N2CCC(C(O)(c3ccccc3)c3ccccc3)CC2)cc1	NPY Y2 blocker 54 | NPY-Y1 antag ct inactive | NPY-Y2 ant conf 94
Cc1cc(C)n(-c2nc(Nc3ccccc3C(F)(F)F)nc(-n3nc(C)cc3C)n2)n1	NPY Y2 blocker 19 | NPY-Y1 antag ct inactive | NPY-Y2 ant conf inactive
COc1ccc(NC2=CC(=O)CC(c3ccccc3)C2)cc1 (stereo not given)	none (no result: NPY Y2 blocker)
c1cncc(C2OCC3(CO2)COC(c2cccnc2)OC3)c1 (stereo not given)	none (no result: NPY Y2 blocker)
CC(=O)OC(COc1ccccc1)Cn1cnc2cc(C)c(C)cc21 (stereo not given)	none (no result: NPY Y2 blocker)
CCOC(=O)Cc1csc(SCC(=O)Nc2cc(Cl)ccc2Oc2ccccc2)n1	NPY Y2 blocker 19.4 | NPY-Y1 antag ct inactive | NPY-Y2 ant conf inactive
Clc1ccc(-c2cc(COc3ccccc3)on2)cc1	none (no result: NPY Y2 blocker)
CCOC(=O)C1CCCN(c2nc(C)nc3c2oc2ccccc23)C1 (stereo not given)	NPY Y2 blocker 18 | NPY-Y1 antag ct inactive | NPY-Y2 ant conf inactive
CC(C)NC(=S)N/N=C/c1ccc(C(C)(C)C)cc1	none (no result: NPY Y2 blocker)
CCOC(=O)c1cc(-c2ccccc2)sc1NC(=O)CC	NPY Y2 blocker 21.5 | NPY-Y1 antag ct inactive | NPY-Y2 ant conf inactive
CCN(CC)S(=O)(=O)c1ccc(NN=c2c(=O)c3ccccc3c2=O)cc1	none (no result: NPY Y2 blocker, NPY-Y1 antag)
O=C1C(NS(=O)(=O)c2cccs2)=C(N2CCOCC2)C(=O)c2ccccc21	none (no result: NPY Y2 blocker, NPY-Y1 antag)
CC1CCC2(CC1)NC(=O)N(CC(=O)NC(=O)Nc1ccc3c(c1)OCCO3)C2=O (stereo not given)	none (no result: NPY Y2 blocker, NPY-Y1 antag)
CCOC(=O)Cc1csc(SCC(=O)Nc2cccc(Cl)c2)n1	none
COc1ccc(CCNC(=O)COC(=O)c2ccc(N3CCCC3=O)cc2)cc1	none (no result: NPY Y2 blocker)
CCC1=Nc2ccc(Br)cc2C(c2ccccc2)N1CC(=O)OC (stereo not given)	NPY Y2 blocker 23 | NPY-Y1 antag ct inactive | NPY-Y2 ant conf 23
Cc1ccc(C)c(NS(=O)(=O)c2cc(C(=O)Nc3ccccc3-c3ccccc3)ccc2C)c1	NPY Y2 blocker 22 | NPY-Y1 antag ct inactive | NPY-Y2 ant conf 117
COc1ccccc1C(=O)OCc1c(F)cccc1Cl	none
O=S(=O)(c1ccc(S(=O)(=O)N2CCOCC2)cc1)N1CCCC1	none (no result: NPY Y2 blocker)
Cc1ccc(C(=O)Nc2ccccc2-c2ccccc2)cc1S(=O)(=O)Nc1cccc(C)c1C	none
CCCOc1ccc(Br)cc1/C=N/O	NPY Y2 blocker 18.4 | NPY-Y1 antag ct 20.6 | NPY-Y2 ant conf inactive
Cc1cc(N/N=C/c2ccc(F)cc2)nc(NCc2ccccc2)n1	none (no result: NPY Y2 blocker, NPY-Y1 antag)
O=C(CCn1c(=S)oc2ccccc21)NC1CCCCCCC1	none (no result: NPY Y2 blocker, NPY-Y1 antag)
c1ccc(Cc2nnc(-c3ccccc3)o2)cc1	NPY Y2 blocker 135 | NPY-Y1 antag ct inactive | NPY-Y2 ant conf 19
Clc1ccc(C2=Nn3c(nnc3-c3n[nH]c4c3CCC4)SC2)cc1Cl	NPY Y2 blocker 67 | NPY-Y1 antag ct inactive | NPY-Y2 ant conf 18
O=C(c1ccccc1F)c1cc2c(cc1[N+](=O)[O-])OCCO2	none (no result: NPY Y2 blocker)
CCOC(=O)CSc1nc2c(sc3ccccc32)c(=O)n1CCCN1CCOCC1	NPY Y2 blocker 19 | NPY-Y1 antag ct 21 | NPY-Y2 ant conf inactive
CC1NC(=S)N(C2CCCCC2)C1=O (stereo not given)	none (no result: NPY Y2 blocker)
Cc1ccc(NC(=O)CN(C)CC(=O)Nc2ccccc2Oc2ccccc2)cc1	none (no result: NPY Y2 blocker)
O=C(O)c1cc(Cl)c2ccccc2c1O	NPY Y2 blocker 19.5 | NPY-Y1 antag ct 20.7 | NPY-Y2 ant conf inactive
O=C(Nc1ccc2c(c1)OCO2)c1cc(-c2cccnc2)nc2ccccc12	none (no result: NPY Y2 blocker)
CCOC(=O)c1sc(NC(=S)NC(=O)c2ccco2)nc1C	none
Cc1nn(-c2cccc(Cl)c2)c2nc(-c3ccncc3)cc(C(=O)N3CCOCC3)c12	none (no result: NPY Y2 blocker)
CN(C)CCOC(C1CCCCC1)C1CCCCC1	NPY Y2 blocker 27 | NPY-Y1 antag ct inactive | NPY-Y2 ant conf inactive
O=C(NCCNS(=O)(=O)c1ccc(Cl)cc1)c1cc(OCC(F)(F)F)ccc1OCC(F)(F)F	NPY Y2 blocker 38 | NPY-Y1 antag ct inactive | NPY-Y2 ant conf inactive
CCOC(=O)N1CCN(Cc2cn[nH]c2-c2cc3ccccc3o2)CC1	none (no result: NPY Y2 blocker)
Cc1nn(S(=O)(=O)c2cccs2)c(C)c1Sc1ccc([N+](=O)[O-])cc1	none
CN(CC(=O)Nc1ccc(C#N)cc1)Cc1ccc(Cl)cc1	NPY Y2 blocker 18.1 | NPY-Y1 antag ct inactive | NPY-Y2 ant conf inactive
Cc1c(NC(=O)C(Sc2ccccc2)c2ccccc2)cccc1[N+](=O)[O-] (stereo not given)	NPY Y2 blocker 18 | NPY-Y1 antag ct inactive | NPY-Y2 ant conf inactive
Cc1ccc(CNC(=O)c2cnccn2)cc1	none
CCNC(=O)CC1C(=O)N(CC)C(=S)N1NC(=O)c1cccnc1 (stereo not given)	none (no result: NPY Y2 blocker)
c1ccc(C2=Nn3c(nnc3-c3n[nH]c4c3CCC4)SC2)cc1	none
NNC(=O)c1cc2c(ccc3ccccc32)o1	none (no result: NPY Y2 blocker)
CCOC(=O)CCCCC(=O)c1[nH]c(=O)[nH]c1CSc1nnc2c3ccccc3n(C(C)C)c2n1	NPY Y2 blocker 32.1 | NPY-Y1 antag ct inactive | NPY-Y2 ant conf 44.9

Screening data from PubChem.
